Screening results as filed in PubChem.
Compounds with a hit are over-represented: about 9.6% of the library has one in this group of screens.
MT stabilize HCS – microtubule stabilizers in HeLa cells, primary screen, imaging, high-content imaging. % tubulin-high responders, % at 10 µM. AID 2205, 2009. actives 0.83% (n = 200,000). HeLa tubulin immunostaining HCS, 24 h; share of cells brighter than vehicle mean+2SD;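 active = plate Z-score above 3 for both tubulin-high and condensed-nucleus cell shares, with cell loss under 80%, at 10 µM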;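 note: anti alpha tubulin signal scored within the nucleus-defined area of each cell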
APP transl inh – inhibitors of APP translation via 5'UTR reporter, primary screen, APP 5'UTR luciferase, SH-SY5Y cells; SH-SY5Y APP 5'UTR-luciferase reporter, luminescence; inhibition, % at 2 µM; actives 0.82% (n = 190,000); AID 1285, 2008;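 active = inhibition above a set limit, derived from the sample mean plus 3 SD, cut at about 45% in these data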
Ba/F3 V617F tox – reduced viability of JAK2V617F-dependent Ba/F3 cells, primary screen, JAK2V617F inhibitor project, cell-based, Ba/F3 EpoR-JAK2V617F, luminescence | ATP luminescence | inhibition, % at 5.6 µM | actives 1.1% (n = 220,000);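 active = inhibition above the campaign mean plus 3 SD over all tested compounds, cut at about 24% in these data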;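 note: cytokine-independent growth of Ba/F3 cells driven by EpoR plus mutant JAK2; 0% = DMSO-treated cells and 100% = JAK inhibitor I control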
bCat nuc transl – modulators of beta-catenin nuclear translocation, primary screen, imaging, HeLa cells, immunofluorescence, high-content; nuclear translocation activity, % at 5 µM; actives 0.3% (n = 190,000); AID 1665, 2009;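 active = nuclear translocation activity above 50% at 5 µM, with a well cell count of 50 or more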;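 note: per-cell ratio of nuclear to cytoplasmic median beta-catenin stain intensity; plate controls were DMSO negative control for no effect and GSK-3 inhibitor IX positive control for full effect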
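Technique: fluorescence imaging of beta-catenin antibody stain plus DAPI / Material: human HeLa cell line / Incubation: compound treatment 24 h, 37°C, 5% CO2 / Read-out basis: % activation of per-cell nuclear versus cytoplasmic median beta-catenin signal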
Lmaj promast – Leishmania major promastigote growth inhibition, primary screen | Leishmania major promastigotes, resazurin fluorescence viability | inhibition, % at 10 µM | actives 9% (n = 200,000) | AID 1063, 2008; in the data active = inhibition above about 50%;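 note: promastigotes grown with compound for 44 hours at 28 °C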
BaF3 parental – parental Ba/F3 cell viability inhibition, counter-screen for JAK2V617F inhibitor project, murine pro-B, CellTiter-Glo luminescence | CellTiter-Glo ATP luminescence | inhibition, % at 5.6 µM | actives 1.1% (n = 220,000) | AID 1486, 2009;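 active = inhibition above a per-campaign cutoff, the mean inhibition of all tested compounds plus 3 SD, cut at about 27% in these data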;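 note: 0% = DMSO wells and 100% = JAK Inhibitor I control wells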
* = called active by the depositor; · = no result given.

SMILES	MT stabilize HCS	APP transl inh	Ba/F3 V617F tox	bCat nuc transl	Lmaj promast	BaF3 parental
COCCCn1c2nc3ccccc3nc2c2c(=O)n(-c3ccccc3OC)cnc21	2	6	2	·	19	2
CC(C)(C)c1cc[n+](-c2[nH]c(=O)sc2/C=N/NC([S-])=Nc2ccccc2)cc1	·	·	-2	30	·	1
Cc1ccc2nc(NC(=O)CNS(=O)(=O)c3ccc(Br)s3)sc2c1	3	4	0	-3	0	-1
CC(=O)c1cccc(NC(=O)c2cc3nc(C)cc(C)n3n2)c1	2	-92	-4	-1	15	4
COc1ccc(C2c3c(ncn(CCN4CCOCC4)c3=N)Oc3ccc4ccccc4c32)cc1 (configuration not stated)	5	11	1	5	100*	6
COc1ccc(NC(=S)N2CCCN(Cc3cccc(Cl)c3)C2)cc1	2	-37	-1	1	94*	4
COC(=O)c1ccccc1NC(=O)N1c2ccccc2Sc2ccccc21	1	-16	1	0	90*	4
CC1CCN(S(=O)(=O)c2cccc(C(=O)Nc3ccccc3)c2)CC1	2	-13	-5	0	29	-3
COc1ccc(/C=N/OCC(=O)N2CC3(C)CC2CC(C)(C)C3)cc1OC (configuration not stated)	3	-5	-3	3	65*	8
CCCCNc1nnc(SCC(=O)c2c[nH]c3ccccc23)s1	4	-6	1	·	67*	5
O=[N+]([O-])c1cccc(-c2nc(-c3ccccc3)c(-c3cccs3)[nH]2)c1	1	22	-2	-3	14	-2
Cc1ccccc1CNc1nc(N)n(-c2ccccc2)n1	3	0	-2	0	-2	96*
CCc1nnc(NC(=O)CSc2nccn2-c2cccc(C)c2C)s1	19*	-2	-2	0	-5	1
N#Cc1nc(-c2ccccc2)oc1NCCN1CCCCC1	3	-15	-1	·	87*	5
CC(=O)Nc1ccc(/C=C2\Sc3ccccc3C2=O)cc1	·	·	0	1	·	-2
COC(=O)[C@@]1(Cc2ccc(F)cc2)[C@H]2c3cc(C(=O)N(C)C)n(C[C@H](O)CO)c3C[C@H]2CN1C(=O)c1ccccc1	4	-2	-3	-2	0	-3
COc1ccc(C(=O)C2CCCN(Cc3nc4ccccc4nc3C)C2)cc1OC (configuration not stated)	2	-9	2	-2	80*	5
CCN(CC)S(=O)(=O)c1ccc(C(=O)Nc2cc3oc4ccccc4c3cc2OC)cc1	5	-2	-5	0	-2	2
Cn1c(SCC(=O)N2CCc3ccccc3C2)nnc1-c1ccncc1	2	6	1	-4	0	4
Cc1noc(C)c1S(=O)(=O)N1CCN(C(c2ccccc2)c2ccc(Cl)cc2)CC1 (configuration not stated)	4	-13	-3	0	71*	-1
CCn1c(=O)cc(SCC(=O)Nc2cccnc2)c2ccccc21	4	-1	2	0	-5	4
COc1ccc2nc(NC(=O)CCn3cccc3)sc2c1	4	21	1	0	56*	5
Cc1[nH]c2ccccc2c1C(c1ccncc1)N1CCN(c2ccc(F)cc2)CC1 (configuration not stated)	3	0	4	·	99*	6
COc1ccc(C(C#N)N2N=C(c3ccccc3)CC2c2ccccc2)cc1OC (configuration not stated)	1	-55	3	0	100*	8
O=C(Nc1ccc(Cl)cc1)Nc1ccc(N2CCCC2)c(S(=O)(=O)Nc2ccccc2Cl)c1	9	4	53*	0	100*	37*
SMILES	MT stabilize HCS	APP transl inh	Ba/F3 V617F tox	bCat nuc transl	Lmaj promast	BaF3 parental
CCOc1cc(C(C#N)N2CCCCC2)ccc1OC (configuration not stated)	3	-6	-1	1	-7	10
CN(C)c1ccc(N=c2sc3ccccc3n2C)cc1	5	-74	-5	3	98*	-2
CCc1nc(N2CCN(C(C)=O)CC2)c(C#N)c2c1COC(C)(C)C2	·	·	2	0	·	-1
CCCc1nc2ccccc2c(C(=O)OCC(=O)Nc2c(C)n(C)n(-c3ccccc3)c2=O)c1CC	4	-10	4	1	-3	6
Cc1ccnc(NC(=O)C2COc3ccccc3O2)c1 (configuration not stated)	2	-130	7	4	-4	85*
Cc1cc(N2CCCCC2C)nc(-c2ccccc2O)n1 (configuration not stated)	·	·	-4	2	·	1
OC(CNCc1ccccc1F)(c1ccc(F)cc1)c1ccc(F)cc1	4	-21	-1	-1	37	4
COc1cc(/C=N/n2nnnc2N)cc(OC)c1OC	·	·	-2	1	·	-1
c1cc2c(cc1C1=NNC(=NC3CC3)SC1)OCCO2	2	51*	9	2	-2	12
COc1ccc(-n2nnnc2/C=C/Nc2cc(C(F)(F)F)ccc2OC)cc1	·	·	0	1	·	-2
Fc1cccc(C2CCCCN2Cc2nc(C3CC3)no2)c1 (configuration not stated)	·	-3	-4	0	-4	3
O=C(Nc1cccc(S(=O)(=O)N2CCCCC2)c1)c1c2c(nc3ccccc13)CCN(Cc1ccccc1)C2	2	1	4	1	90*	8
C=CCc1cc(C=O)cc(OC)c1OCc1ccc(Cl)cc1	2	-13	3	0	19	2
COc1ccccc1N1CCN(c2ncc(C(=O)N3CCN(c4cccc(Cl)c4)CC3)c3ccccc23)CC1	3	7	-4	0	62*	3
COCCCNC(=O)CCC(=O)NNc1nc2ccccc2c2nc(C)nn12	5	-6	0	-1	-6	4
CC1CCCCN1C(=O)COc1ccccc1F (configuration not stated)	2	11	1	-1	-5	7
CCOC(=O)Nc1sc2c(c1C#N)CCCC2	2	-38	7	·	-2	3
COc1ccc(-c2c/c(=N\c3nc(-c4ccccc4)c(C)s3)c3ccccc3o2)cc1O	7	-1	-7	165*	10	0
O=C(c1cccs1)N1CCN(Cc2cccc([N+](=O)[O-])c2)CC1	6	4	5	0	13	6
O=C(CC1SC(=NCCc2ccccc2)N(/N=C/c2cccs2)C1=O)Nc1ccc(Cl)cc1 (configuration not stated)	3	-9	-4	1	7	7
C/C(=N/NC(=O)c1ccc(Br)o1)c1cccc(NC(=O)c2ccc(C)o2)c1	5	-24	-4	-5	92*	3
